Assay results taken from ChEMBL document CHEMBL1138466, “Isaindigotone derivatives: a new class of highly selective ligands for telomeric G-quadruplex DNA” (J Med Chem, 2009).
Activity calls are given as the source filed them. No cut-off for these calls is given here.

Legend:
CA46 [1] = test: Cytotoxicity against human CA46 cells after 2 days by MTT assay; assay type: functional, cell-based; conditions: CA46, 48 h
Outline: (§1)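 MTT viability: HL60 or CA46 cells seeded at 1.0 × 10³ per well and exposed to a ligand concentration series for 48 h at 37 °C, 5% CO₂. MTT added for 4 h, then DMSO; absorbance read at 570 nm. Each dose tested in triplicate; IC50 taken from mean OD versus concentration curves.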

Nucleic Acid [2] = test: Binding affinity to HTG21 DNA assessed as induction of guanine-rich DNA to G-quadruplex structure formation; assay type: nucleic-acid assay
Outline: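 CD titration: HTG21 5 µM in 10 mM Tris-HCl pH 7.2, without or with 100 mM KCl. Annealed at 90 °C for 5 min, cooled slowly, held at 4 °C overnight. Ligand added at 0–5 mol equiv at 25 °C with at least 13 min equilibration per addition. Spectra recorded 230–450 nm in a 4 mm quartz cuvette.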

CA46 [3] = test: Induction of senescence in human CA46 cells assessed as beta galactosidase activity at 0.9 uM for 16 days; assay type: functional, cell-based
Outline: (§2)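 SA-β-Gal staining: HL60 or CA46 cells treated continuously with 0.9 µM ligand or 0.1% DMSO for 16 days. Fixed in 2% formaldehyde/0.2% glutaraldehyde for 15 min, stained overnight at 37 °C with 1 mg/mL X-gal, then examined by light microscopy (×400). Repeated twice.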

Nucleic Acid [4] = test: Binding affinity to oligonucleotide HTG21 by florescence titration assay in presence of K+ solution; assay type: nucleic-acid assay
Outline: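 Fluorescence titration at 25 °C in 10 mM Tris-HCl pH 7.2 with 100 mM KCl. HTG21 DNA added to ligand up to 0–2 µM final, with at least 10 min equilibration after each addition. Excitation at 343 or 353 nm depending on ligand. Binding constant Kb derived from the titration.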

HL-60 [5] = test: Induction of telomere shortening in human HL60 cells assessed as telomere length at 0.9 uM by telomeric restriction fragment assay; assay type: functional, cell-based
Outline: (§3)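 TRF length: HL60 or CA46 cells treated for 16 days with 0.9 or 1.8 µM ligand or 0.1% DMSO. Genomic DNA digested with HinfI/RsaI, run on 0.8% agarose, transferred to nylon membrane and baked at 120 °C for 20 min. Telomeric smears detected by Southern analysis.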

HL-60 [6] = test: Induction of senescence in human HL60 cells assessed as beta galactosidase activity at 0.9 uM for 16 days; assay type: functional, cell-based; outline: as §2
HL-60 [7] = test: Cytotoxicity against human HL60 cells after 2 days by MTT assay; assay type: functional, cell-based; conditions: HL-60, 48 h; outline: as §1
HL-60 [8] = test: Cytotoxicity against human HL60 cells assessed as decrease in population doubling at 1.8 uM after 12 days; assay type: functional, cell-based
HL-60 [9] = test: Cytotoxicity against human HL60 cells assessed as decrease in population doubling at 0.9 uM after 12 days; assay type: functional, cell-based
Nucleic Acid [10] = test: Binding affinity to F10T hairpin duplex DNA assessed as change in melting temperature at 1 uM by FRET assay; assay type: nucleic-acid assay
Outline: (§4)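 FRET melting of dual-labelled probes (FAM/TAMRA): G-quadruplex F21T or hairpin duplex F10T, 0.2 µM, in 10 mM Tris-HCl pH 7.2 with 60 mM KCl, ligand 1 µM. Emission read at 530 nm (excitation 470 nm) every 1 °C from 37 to 99 °C, with a 30 s hold before each reading. ΔTm is taken relative to the annealed probe without ligand.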

Nucleic Acid [11] = test: Binding affinity to F21T human telomeric DNA assessed as change in melting temperature at 1 uM by FRET assay; assay type: nucleic-acid assay; outline: as §4
HL-60 [12] = test: Induction of telomere shortening in human HL60 cells assessed as telomere length at 1.8 uM by telomeric restriction fragment assay; assay type: functional; outline: as §3
CA46 [13] = test: Cytotoxicity against human CA46 cells assessed as decrease in population doubling at 0.9 uM after 12 days; assay type: functional, cell-based
CA46 [14] = test: Induction of telomere shortening in human CA46 cells assessed as telomere length at 1.8 uM by telomeric restriction fragment assay; assay type: functional; outline: as §3
[15] = Inhibition of human telomerase in human MCF7 cell free extract by TRAP-LIG assay
Outline: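 TRAP-LIG: MCF-7 protein extract (500 ng) extends TS primer in TRAP buffer (pH 8.3, 68 mM KCl) with 125 µM dNTPs and ligand, 20 min at 30 °C. Product purified to remove ligand, then PCR-amplified with ACX primer for 35 cycles. Products resolved on 16% PAGE with silver staining; IC50 computed from band optical density.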

HL-60 [16] = test: Cytotoxicity against human HL60 cells at 4.5 uM after 12 days; assay type: functional, cell-based
HL-60 [17] = test: Cytotoxicity against human HL60 cells at 4.5 uM after 8 days; assay type: functional, cell-based

Activity (Nucleic Acid [2])	Kb (Nucleic Acid [4])	ΔTm (Nucleic Acid [10])	ΔTm (Nucleic Acid [11])	IC50 [15]	Compound	IC50 (CA46 [1])	Activity (CA46 [3])	Activity (HL-60 [5])	Activity (HL-60 [6])	IC50 (HL-60 [7])	Activity (HL-60 [8])	Activity (HL-60 [9])	Activity (HL-60 [12])	Activity (CA46 [13])	Activity (CA46 [14])	Activity (HL-60 [16])	Activity (HL-60 [17])
Active	10.1 10^6 M-1	0.1 °C	21.9 °C	7.8 µM	O=C(CCN1CCCC1)Nc1ccc(/C=C2\CCn3c2nc2cc(NC(=O)CCN4CCCC4)ccc2c3=O)cc1	29 µM	Active	Active	Active	33 µM	Active	Active	1.1 kilobase	Active	2.3 kilobase	Active	Active
	7.2 10^6 M-1	0.4 °C	17.6 °C	9 µM	O=C(CCN1CCCC1)Nc1ccc(/C=C2\CCn3c2nc2ccc(NC(=O)CCN4CCCC4)cc2c3=O)cc1												
	9.8 10^6 M-1	0 °C	22 °C	9.3 µM	O=C(CCN1CCCCC1)Nc1ccc(/C=C2\CCn3c2nc2cc(NC(=O)CCN4CCCCC4)ccc2c3=O)cc1												
	8.1 10^6 M-1	0.1 °C	17.6 °C	15.2 µM	O=C(CCN1CCCCC1)Nc1ccc(/C=C2\CCn3c2nc2ccc(NC(=O)CCN4CCCCC4)cc2c3=O)cc1												

Compound	Activity (Nucleic Acid [2])	Kb (Nucleic Acid [4])	ΔTm (Nucleic Acid [10])	ΔTm (Nucleic Acid [11])	IC50 [15]	IC50 (CA46 [1])	Activity (CA46 [3])	Activity (HL-60 [5])	Activity (HL-60 [6])	IC50 (HL-60 [7])	Activity (HL-60 [8])	Activity (HL-60 [9])	Activity (HL-60 [12])	Activity (CA46 [13])	Activity (CA46 [14])	Activity (HL-60 [16])	Activity (HL-60 [17])
CN(C)CCCNc1c2ccccc2nc2c1[nH]c1ccccc12			5.7 °C	10.4 °C													
